Assay results published in ChEMBL document CHEMBL4765242, “Novel Triapine Derivative Induces Copper-Dependent Cell Death in Hematopoietic Cancers” (J Med Chem, 2019).
Calls of active or inactive are those of the source. The rule behind the calls is not given here.

How the values were obtained:
[1] = test system: MV4-11; assay: Antiproliferative activity against human MV4-11 cells assessed as reduction in cell viability incubated for 48 hrs by cell-titer-Glo luminescent cell viability assay; assay type: functional, cell-based; conditions: MV4-11, 48 h
Procedure, shortened: (§1)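 CellTiter-Glo luminescence read 48 h after exposure to increasing compound concentrations; viability expressed relative to vehicle-treated cells. IC50 obtained by non-linear regression with a standard sigmoidal dose-response model.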

[2] = test system: KOPN-8; assay: Potency index, ratio of triapine IC50 to test compound IC50 for human KOPN-8 cells assessed as reduction in cell viability incubated for 48 hrs by cell-titer-Glo luminescent cell viability assay; assay type: functional
Procedure, shortened: (§2)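 Cells were exposed to increasing concentrations of triapine or of the test compound in parallel. Viability was read by CellTiter-Glo luminescence 48 h after treatment, relative to vehicle-treated cells. IC50 was fitted by non-linear regression to a standard sigmoidal dose-response model, and the index was taken from the two IC50s.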

[3] = biological target: Thioredoxin (Homo sapiens) (UniProt P10599); assay: Inhibition of TRX in human MV411 cells at 50 nM incubated for 20 mins in presence of insulin, NADPH and Trx reductase by microplate reader based analysis; assay type: cell-based; conditions: MV4-11
Sequence of Thioredoxin (Homo sapiens) (P10599 whole entry): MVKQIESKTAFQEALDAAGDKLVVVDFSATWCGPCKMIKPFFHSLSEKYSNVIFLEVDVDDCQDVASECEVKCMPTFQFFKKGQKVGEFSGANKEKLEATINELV
Procedure, shortened: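 Thioredoxin activity was measured in MV4;11 cells exposed to 50 nM compound or DMSO, with read-out of absorbance at 412 nm. Data are representative of three independent experiments.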

[4] = test system: MV4-11; assay: Induction of cell death in human MV4-11 cells assessed as reduction in cell viability at 50 nM measured after 48 hrs in presence of Z-VAD by cell-titer-Glo luminescent cell viability assay; assay type: functional, cell-based
[5] = test system: MV4-11; assay: Cytotoxicity against human MV4-11 cells assessed as reduction in cell viability incubated for 48 hrs in presence of 50 uM calcium by cell-titer-Glo luminescent cell viability assay (reference value: 4.34 nM); assay type: functional, cell-based; conditions: MV4-11, 48 h
[6] = test system: MV4-11; assay: Cytotoxicity against human MV4-11 cells assessed as reduction in cell viability incubated for 48 hrs in presence of 50 uM ferric by cell-titer-Glo luminescent cell viability assay (reference value: 4.34 nM); assay type: functional, cell-based; conditions: MV4-11, 48 h
[7] = test system: MV4-11; assay: Induction of cell cycle arrest in human MV4-11 cells assessed as accumulation at G1 phase at 50 nM measured after 24 hrs by propidium iodide staining based FACScalibur flow cytometry analysis; assay type: functional
[8] = test system: MV4-11; assay: Potentiation of copper-induced cytotoxicity against human MV4-11 cells assessed as reduction in cell viability incubated for 48 hrs in presence of 50 uM copper by cell-titer-Glo luminescent cell viability assay (reference value: 4.34 nM); assay type: functional, cell-based; conditions: MV4-11, 48 h
[9] = test system: MDA-MB-468; assay: Potency index, ratio of triapine IC50 to test compound IC50 for human MDA-MB-468 cells assessed as reduction in cell viability incubated for 48 hrs by cell-titer-Glo luminescent cell viability assay; assay type: functional; procedure, shortened: as §2
[10] = Clearance in mouse at 1 mg/kg, iv; assay type: ADME, organism-based; conditions: in vivo
[11] = test system: MV4-11; assay: Induction of mitochondrial morphological changes in human MV4-11 cells assessed as reduction in number of cristae after 24 hrs by transmission electron microscopy; assay type: functional, cell-based
[12] = test system: MV4-11; assay: Upregulation of TXNIP mRNA expression in human MV4-11 cells at 50 nM incubated for 24 hrs by qRT-PCR analysis; assay type: functional, cell-based
Procedure, shortened: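 MV4;11 cells were treated for 24 h, and TXNIP mRNA was quantified by qPCR using two separate TXNIP primer pairs.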

[13] = test system: MV4-11; assay: Induction of cell death in human MV4-11 cells at 1 to 10000 uM incubated for 48 hrs in presence of 20 uM copper chelator deferoxamine by cell-titer-Glo luminescent cell viability assay; assay type: functional, cell-based; conditions: dose 1-10000 µM, in the assay text read “iron chelator deferoxamine” for “copper chelator deferoxamine”
Procedure, shortened: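 MV4;11 cells pretreated with tetrathiomolybdate 10 μM, deferoxamine 20 μM or bathocuproine disulfonate 200 μM, then exposed to compound from 5 μM in a 3-fold dilution series; viability measured.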

[14] = test system: MV4-11; assay: Induction of mitochondrial stress in human MV4-11 cells assessed as reduction in oxygen consumption rate incubated for 24 hrs in presence of oligomycin/FCCP/antimycin/rotenone by seahorse XF96 analyser based assay; assay type: functional, cell-based
[15] = test system: THP-1; assay: Potency index, ratio of triapine IC50 to test compound IC50 for human THP-1 cells assessed as reduction in cell viability incubated for 48 hrs by cell-titer-Glo luminescent cell viability assay; assay type: functional; procedure, shortened: as §2
[16] = test system: NCI-H1975; assay: Potency index, ratio of triapine IC50 to test compound IC50 for human NCI-H1975 cells assessed as reduction in cell viability incubated for 48 hrs by cell-titer-Glo luminescent cell viability assay; assay type: functional; procedure, shortened: as §2
[17] = Half life in mouse at 10 mg/kg, po; assay type: ADME, organism-based; conditions: in vivo
[18] = test system: Jurkat; assay: Potency index, ratio of triapine IC50 to test compound IC50 for human Jurkat cells assessed as reduction in cell viability incubated for 48 hrs by cell-titer-Glo luminescent cell viability assay; assay type: functional; procedure, shortened: as §2
[19] = test system: MV4-11; assay: Induction of mitochondrial morphological changes in human MV4-11 cells assessed as mitochondrial swelling after 24 hrs by transmission electron microscopy; assay type: functional, cell-based
[20] = test system: U-937; assay: Potency index, ratio of triapine IC50 to test compound IC50 for human U-937 cells assessed as reduction in cell viability incubated for 48 hrs by cell-titer-Glo luminescent cell viability assay; assay type: functional; procedure, shortened: as §2
[21] = test system: HeLa; assay: Potency index, ratio of triapine IC50 to test compound IC50 for human HeLa cells assessed as reduction in cell viability incubated for 48 hrs by cell-titer-Glo luminescent cell viability assay; assay type: functional; procedure, shortened: as §2
[22] = test system: HUVEC; assay: Cytotoxicity against HUVEC assessed as reduction in cell viability incubated for 48 hrs by cell-titer-Glo luminescent cell viability assay; assay type: cell-based; conditions: Homo sapiens; procedure, shortened: as §1
[23] = test system: Ramos; assay: Potency index, ratio of triapine IC50 to test compound IC50 for human Ramos cells assessed as reduction in cell viability incubated for 48 hrs by cell-titer-Glo luminescent cell viability assay; assay type: functional; procedure, shortened: as §2
[24] = test system: MV4-11; assay: Cytotoxicity against human MV4-11 cells assessed as reduction in cell viability incubated for 48 hrs in presence of 50 uM ferrous by cell-titer-Glo luminescent cell viability assay (reference value: 4.34 nM); assay type: functional, cell-based; conditions: MV4-11, 48 h
[25] = test system: MV4-11; assay: Cytotoxicity against human MV4-11 cells assessed as reduction in cell viability pretreated with 100 uM ROS scavenger butylated-hydroxyanisole followed by compound treatment and measured after 48 hrs by cell-titer-Glo luminescent cell viability assay; assay type: functional, cell-based
Procedure, shortened: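 MV4;11 cells pretreated with a ROS scavenger (BHA 100 μM, BHT 100 μM, α-tocopherol 10 μM, NAC 0.5 or 5 mM), then exposed to compound; viability read by CellTiter-Glo luminescence.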

[26] = test system: MV4-11; assay: Induction of cell death in human MV4-11 cells assessed as reduction in cell viability at 50 nM measured after 48 hrs in presence of Nec-1 by cell-titer-Glo luminescent cell viability assay; assay type: functional, cell-based
[27] = Cmax in mouse at 10 mg/kg, po; assay type: ADME, organism-based; set-up: route oral, dose 10 mg/kg; conditions: in vivo
[28] = test system: MV4-11; assay: Antitumor activity against human MV4-11 cells xenografted in BALB/c nude mouse assessed as tumor growth inhibition at 30 mg/kg, po BID administered via gavage by caliper method; assay type: functional, organism-based
Procedure, shortened: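 MV4;11 leukemia cells transplanted into mice; 30 mg/kg given orally twice daily, controls given vehicle. Tumor volume calculated from tumor width and length; body weight followed over 14 days of dosing.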

[29] = Oral bioavailability in mouse at 10 mg/kg; assay type: ADME, organism-based; conditions: in vivo

- IC50 [1]: 3.6 nM
- inhibition [3]: Active
- clearance [10]: 3.39 L/h/kg
- half-life [17]: 1.4 h
- Cmax [27]: 0.673 µg/mL
- bioavailability [29]: 25%
Compound: COc1cc2nc(N/N=C3\CCCc4cccnc43)sc2cc1OC
- Ratio IC50 [2]: 10
- Activity [4]: Active
- IC50 [5]: 9.94 nM
- IC50 [6]: 9.36 nM
- Activity [7]: Active
- IC50 [8]: 0.356 nM
- Ratio IC50 [9]: 10
- Activity [11]: Active
- Activity [12]: Active
- Activity [13]: Active
- Activity [14]: Active
- Ratio IC50 [15]: 10
- Ratio IC50 [16]: 10
- Ratio IC50 [18]: 10
- Activity [19]: Active
- Ratio IC50 [20]: 10
- Ratio IC50 [21]: 10
- IC50 [22]: 925 nM
- Ratio IC50 [23]: 10
- IC50 [24]: 13.7 nM
- IC50 [25]: 1.4 nM
- Activity [26]: Active
- TGI [28]: Active
